Source: ChEMBL document CHEMBL3425450, “Neuroactive Steroids. 1. Positive Allosteric Modulators of the (γ-Aminobutyric Acid)A Receptor: Structure-Activity Relationships of Heterocyclic Substitution at C-21” (J Med Chem, 2015)
In brackets after ≈: the same amount, converted by molar mass.

How the values were obtained:
[1] = Clearance in human liver microsomes at 10 uM after 60 mins by HPLC-MS/MS analysis; assay type: ADME
[2] = Clearance in rat liver microsomes at 10 uM after 60 mins by HPLC-MS/MS analysis; assay type: ADME
[3] = Clearance in mouse liver microsomes at 10 uM after 60 mins by HPLC-MS/MS analysis; assay type: ADME
[4] = Clearance in Sprague-Dawley rat at 5 mg/kg, iv and 20 mg/kg, po by LC-MS/MS analysis; assay type: ADME, organism-based; settings: in vivo
Procedure, shortened: (§1)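 Rats were dosed i.v. at 5 mpk and orally at 20 mpk. Clearance and oral bioavailability were calculated from mean plasma concentrations of 2 rats.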

[5] = Oral bioavailability in Sprague-Dawley rat at 20 mg/kg by LC-MS/MS analysis; assay type: ADME, organism-based; settings: in vivo; procedure, shortened: as §1
[6] = Ratio of drug level in brain to plasma in Sprague-Dawley rat at 5 mg/kg, iv after 30 mins by LC-MS/MS analysis; assay type: ADME, organism-based; parameters: dose 5 mg/kg, route intravenous; settings: read-out: BPR
Procedure, shortened: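 Brain and plasma were sampled at a single point 30 min after the i.v. 5 mpk dose. The ratio was calculated from mean concentrations of 2 rats.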

[7] = molecular target: GABA-A receptor; agonist GABA site; experiment: Positive allosteric modulation of recombinant alpha4beta3delta GABAA receptor (unknown origin) expressed in CHO cells assessed as potentiation of GABA-induced channel current treated for 30 s prior to GABA stimulation for 2s by manual patch assay; assay type: cell-based, Homo sapiens
[8] = molecular target: GABA-A receptor; anion channel; experiment: Displacement of [3H]TBPS from GABAA receptor in Sprague-Dawley rat brain cortical membrane after 90 mins by liquid scintillation spectrometry
[9] = molecular target: GABA-A receptor; agonist GABA site; experiment: Positive allosteric modulation of recombinant alpha1beta2gamma2 GABAA receptor (unknown origin) expressed in LTK cells assessed as potentiation of GABA-induced channel current treated for 30 s prior to GABA stimulation for 2s by Q-patch assay; assay type: cell-based, Homo sapiens
[10] = Lipophilicity, log D of the compound at 20 uM at pH 7.4 by HPLC-MS/MS analysis; assay type: physicochemical; settings: buffer
[11] = Aqueous solubility of the compound at pH 7.4 by HPLC-MS/MS analysis; assay type: physicochemical; settings: buffer
[12] = Retention time of the compound by LC-MS analysis; assay type: physicochemical
Procedure, shortened: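 Eluents were water and acetonitrile, each with TFA, run as a 5 to 95% acetonitrile gradient over 1.5 min at 1.5 mL/min. Capillary voltage was 3.5 kV and fragmentor voltage 50 V.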

Structure (SMILES)	CLhep predicted at 10 µM [1]	CLhep predicted at 10 µM [2]	CLhep predicted at 10 µM [3]	clearance [4]	bioavailability [5]	Kp at 0.5 h [6]	EC50 [7]	IC50 [8]	EC50 [9]	logD at 20 µM [10]	solubility [11]	Retention_time [12]
CC(=O)[C@H]1CC[C@H]2[C@@H]3CC[C@H]4C[C@](C)(O)CC[C@]4(C)[C@H]3CC[C@]12C [GANAXOLONE]	6.5 mL/min/kg	55.7 mL/min/kg	67.5 mL/min/kg	51.7 mL/min/kg	10%	4	103 nM	42 nM	266 nM	5.3	0.7 µM (≈ 0.233 µg/mL)	–
C[C@@]1(O)CC[C@H]2[C@H](CC[C@@H]3[C@@H]2CC[C@]2(C)[C@@H](C(=O)Cn4cccn4)CC[C@@H]32)C1	–	–	–	–	–	–	1460 nM	32 nM	945 nM	–	–	0.88 min
C[C@@]1(O)CC[C@H]2[C@@H](CC[C@@H]3[C@@H]2CC[C@]2(C)[C@@H](C(=O)Cn4cccn4)CC[C@@H]32)C1	–	–	–	–	–	–	1150 nM	149 nM	> 3000 nM	–	–	0.89 min
C[C@@]1(O)CC[C@H]2[C@H](CC[C@@H]3[C@@H]2CC[C@]2(C)[C@@H](C(=O)Cn4cc5cnccc5n4)CC[C@@H]32)C1	–	–	–	–	–	–	1350 nM	24 nM	> 3000 nM	–	–	1.06 min
CC(=O)[C@H]1CC[C@H]2[C@@H]3CC[C@H]4C[C@](C)(O)CC[C@@H]4[C@H]3CC[C@]12C	8.33 mL/min/kg	52.8 mL/min/kg	67.5 mL/min/kg	–	–	–	553 nM	74 nM	355 nM	5.1	1 µM (≈ 0.319 µg/mL)	–
C[C@@]1(O)CC[C@H]2[C@H](CC[C@@H]3[C@@H]2CC[C@]2(C)[C@@H](C(=O)Cn4ncc5ncccc54)CC[C@@H]32)C1	–	–	–	–	–	–	> 3000 nM	25 nM	2510 nM	–	–	0.85 min
C[C@@]1(O)CC[C@H]2[C@H](CC[C@@H]3[C@@H]2CC[C@]2(C)[C@@H](C(=O)Cn4ncc5cccnc54)CC[C@@H]32)C1	–	–	–	–	–	–	1870 nM	16 nM	1750 nM	–	–	0.9 min
CC(=O)[C@H]1CC[C@H]2[C@@H]3CC[C@H]4C[C@H](O)CC[C@]4(C)[C@H]3CC[C@]12C [BREXANOLONE]	8.33 mL/min/kg	55.7 mL/min/kg	67.5 mL/min/kg	80 mL/min/kg	2.3%	1.8	75.5 nM	22 nM	237 nM	4.9	3.3 µM (≈ 1.05 µg/mL)	–
C[C@@]1(O)CC[C@H]2[C@@H](CC[C@@H]3[C@@H]2CC[C@]2(C)[C@@H](C(=O)Cn4ccnc4)CC[C@@H]32)C1	–	–	–	–	–	–	> 3000 nM	108 nM	> 3000 nM	–	–	0.76 min
C[C@@]1(O)CC[C@H]2[C@H](CC[C@@H]3[C@@H]2CC[C@]2(C)[C@@H](C(=O)Cn4ncc5c4CCCC5)CC[C@@H]32)C1	–	–	–	–	–	–	> 3000 nM	50 nM	1490 nM	–	–	0.94 min
C[C@@]1(O)CC[C@H]2[C@@H](CC[C@@H]3[C@@H]2CC[C@]2(C)[C@@H](C(=O)Cn4nccn4)CC[C@@H]32)C1	–	–	–	–	–	–	1420 nM	54 nM	592 nM	–	–	0.889 min
C[C@@]1(O)CC[C@H]2[C@H](CC[C@@H]3[C@@H]2CC[C@]2(C)[C@@H](C(=O)Cn4ccnc4)CC[C@@H]32)C1	–	–	–	–	–	–	3130 nM	21 nM	> 3000 nM	–	–	0.76 min
C[C@@]1(O)CC[C@H]2[C@H](CC[C@@H]3[C@@H]2CC[C@]2(C)[C@@H](C(=O)Cn4cc5c(n4)CCCC5)CC[C@@H]32)C1	10.8 mL/min/kg	55.7 mL/min/kg	67.5 mL/min/kg	–	–	–	178 nM	24 nM	724 nM	5.7	0.3 µM (≈ 0.132 µg/mL)	0.93 min
C[C@@]1(O)CC[C@H]2[C@@H](CC[C@@H]3[C@@H]2CC[C@]2(C)[C@@H](C(=O)Cn4cnnn4)CC[C@@H]32)C1	–	–	–	–	–	–	2140 nM	214 nM	> 3000 nM	–	–	0.86 min
C[C@@]1(O)CC[C@H]2[C@H](CC[C@@H]3[C@@H]2CC[C@]2(C)[C@@H](C(=O)CN4CCCC4)CC[C@@H]32)C1	–	–	–	–	–	–	–	1290 nM	–	–	–	0.745 min
C[C@@]1(O)CC[C@H]2[C@H](CC[C@@H]3[C@@H]2CC[C@]2(C)[C@@H](C(=O)Cn4cc5ccccc5n4)CC[C@@H]32)C1	–	–	–	–	–	–	2520 nM	11 nM	1900 nM	–	–	0.92 min
C[C@@]1(O)CC[C@H]2[C@H](CC[C@@H]3[C@@H]2CC[C@]2(C)[C@@H](C(=O)Cn4cncn4)CC[C@@H]32)C1	–	–	–	–	–	–	> 3000 nM	140 nM	> 3000 nM	–	–	0.829 min
C[C@@]1(O)CC[C@H]2[C@H](CC[C@@H]3[C@@H]2CC[C@]2(C)[C@@H](C(=O)Cn4ncc5ccccc54)CC[C@@H]32)C1	–	–	–	–	–	–	508 nM	15 nM	1530 nM	–	–	0.95 min
C[C@@]1(O)CC[C@H]2[C@H](CC[C@@H]3[C@@H]2CC[C@]2(C)[C@@H](C(=O)Cn4cc5cccnc5n4)CC[C@@H]32)C1	–	–	–	–	–	–	1020 nM	42 nM	> 3000 nM	–	–	0.8 min
C[C@@]1(O)CC[C@H]2[C@@H](CC[C@@H]3[C@@H]2CC[C@]2(C)[C@@H](C(=O)Cn4cncn4)CC[C@@H]32)C1	–	–	–	–	–	–	781 nM	174 nM	> 3000 nM	–	–	0.84 min
C[C@@]1(O)CC[C@H]2[C@H](CC[C@@H]3[C@@H]2CC[C@]2(C)[C@@H](C(=O)Cn4cnnn4)CC[C@@H]32)C1	–	–	–	–	–	–	394 nM	69 nM	2200 nM	–	–	0.84 min
C[C@@]1(O)CC[C@H]2[C@@H](CC[C@@H]3[C@@H]2CC[C@]2(C)[C@@H](C(=O)Cn4ccnn4)CC[C@@H]32)C1	–	–	–	–	–	–	1320 nM	102 nM	2740 nM	–	–	0.85 min
C[C@@]1(O)CC[C@H]2[C@@H](CC[C@@H]3[C@@H]2CC[C@]2(C)[C@@H](C(=O)CN4CCCC4)CC[C@@H]32)C1	–	–	–	–	–	–	–	2890 nM	–	–	–	0.77 min
CC(=O)[C@H]1CC[C@H]2[C@@H]3CC[C@@H]4C[C@](C)(O)CC[C@@H]4[C@H]3CC[C@]12C	–	–	–	–	–	–	119 nM	55 nM	371 nM	–	–	–
C[C@@]1(O)CC[C@H]2[C@H](CC[C@@H]3[C@@H]2CC[C@]2(C)[C@@H](C(=O)Cn4ccnn4)CC[C@@H]32)C1	–	–	–	–	–	–	1830 nM	27 nM	1840 nM	–	–	0.84 min
C[C@@]1(O)CC[C@H]2[C@H](CC[C@@H]3[C@@H]2CC[C@]2(C)[C@@H](C(=O)Cn4ncc5ccncc54)CC[C@@H]32)C1	–	–	–	–	–	–	> 3000 nM	17 nM	> 3000 nM	–	–	0.8 min
C[C@@]1(O)CC[C@H]2[C@H](CC[C@@H]3[C@@H]2CC[C@]2(C)[C@@H](C(=O)Cn4ncc5cnccc54)CC[C@@H]32)C1	–	–	–	–	–	–	1400 nM	33 nM	> 3000 nM	–	–	0.75 min
